Assay results of several laboratories.
Each line is one published result; the experiments were not run side by side.
Target: MAP/microtubule affinity-regulating kinase 4 (MARK4, Homo sapiens, UniProt Q96L34)
Residues used in one study (Q96L34 1-752): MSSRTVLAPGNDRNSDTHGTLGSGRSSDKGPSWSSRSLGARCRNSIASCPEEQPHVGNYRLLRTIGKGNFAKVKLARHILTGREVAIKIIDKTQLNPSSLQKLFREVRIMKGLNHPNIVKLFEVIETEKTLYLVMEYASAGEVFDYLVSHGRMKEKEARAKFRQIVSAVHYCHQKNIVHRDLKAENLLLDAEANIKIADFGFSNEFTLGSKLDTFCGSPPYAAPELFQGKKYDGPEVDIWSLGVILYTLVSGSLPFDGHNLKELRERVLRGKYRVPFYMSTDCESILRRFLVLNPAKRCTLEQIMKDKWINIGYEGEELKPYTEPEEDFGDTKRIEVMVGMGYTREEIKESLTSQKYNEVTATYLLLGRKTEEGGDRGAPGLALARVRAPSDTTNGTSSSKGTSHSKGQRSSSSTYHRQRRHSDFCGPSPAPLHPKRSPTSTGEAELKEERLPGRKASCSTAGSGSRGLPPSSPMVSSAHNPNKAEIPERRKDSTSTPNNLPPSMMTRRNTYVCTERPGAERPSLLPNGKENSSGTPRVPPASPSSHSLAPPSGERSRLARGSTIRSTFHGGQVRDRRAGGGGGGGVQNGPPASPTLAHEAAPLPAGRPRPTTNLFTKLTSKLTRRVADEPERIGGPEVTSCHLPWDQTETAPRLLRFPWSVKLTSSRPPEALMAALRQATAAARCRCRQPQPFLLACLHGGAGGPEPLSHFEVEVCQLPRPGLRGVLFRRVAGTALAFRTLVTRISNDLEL

Structure (SMILES) | test | setting | endpoint | value
COc1cc(Nc2cnc(C#N)c(O[C@H](C)CN(C)C)n2)ncc1-c1cnn(C)c1 | enzyme activity, inhibitor, radiometric | 10 µM | remaining activity | 83%
CC(=O)N1CCC(c2ccc(C(=O)NC(=N)N)cc2C(F)(F)F)CC1 | cell-free assay, competition with immobilised ligand | 1 µM | remaining binding | 100%
NS(=O)(=O)c1ccc(CNc2nc(Nc3cccc(NC(=O)N4CCCC4)c3)ncc2C2CC2)cc1 | enzyme activity, inhibitor, radiometric | 1 µM | remaining activity | 89%
O=C(Nc1cccnn1)N1CCC(=Cc2cccc(Oc3ccc(C(F)(F)F)cn3)c2)CC1 | cell-free assay, competition with immobilised ligand | 1 µM | remaining binding | 76%
N[C@@H]1CCN(c2nccc(-c3cnn4ncccc34)n2)C1 | binding | 1 µM | remaining binding | 100%
COc1cc(/C=C/C(=O)CC(=O)/C=C/c2ccc(O)c(OC)c2)ccc1O | enzyme activity, inhibitor | 1 µM | activity vs control | 74%
Cc1nn(CC(F)(F)F)cc1Nc1ncc(C2CC2)c(NCCCNC(=O)C2CCC2)n1 | enzyme activity, inhibitor, radiometric | 1 µM | remaining activity | 100%
O=C1Nc2ccc(Cl)cc2C1=Cc1cc(Cl)c(O)c(Cl)c1 | cell-free assay | 0.5 µM | remaining signal | 78.4%
Cc1nn(CC(F)(F)F)cc1Nc1nccc(NCCc2cnc[nH]2)n1 | enzyme activity, inhibitor, radiometric | 1 µM | remaining activity | 99%
CCCCN(CCCC)C(=O)CN1C[C@@H](c2cc(OC)c3c(c2)OCO3)[C@H](C(=O)O)[C@H]1CC(C)(C)CCC | cell-free assay, competition with immobilised ligand | 1 µM | remaining binding | 93%
O=C(NCCCNc1ccnc(Nc2cccc(NC(=O)N3CCCC3)c2)n1)C1CCC1 | enzyme activity, inhibitor, radiometric | 1 µM | remaining activity | 85%
CCCOc1ccc([C@@H]2[C@@H](C(=O)O)[C@H](c3ccc4c(c3)OCO4)CN2CC(=O)Nc2c(CC)cccc2CC)cc1 | cell-free assay, competition with immobilised ligand | 1 µM | remaining binding | 100%
O=C(Nc1cnn(-c2csc(C(=O)NC3COC3)c2)c1)Nc1ccccc1Cl | enzyme activity, inhibitor | 5 µM | remaining activity | 108%
C[C@H](c1cccc(C#N)c1)n1cc(Cl)cc(C(N)=O)c1=N | cell-free assay, competition with immobilised ligand | 1 µM | remaining binding | 99%
FC(F)(F)Oc1cccc(-c2cnc3ccc(-c4ccncc4)nn23)c1 | enzyme activity, inhibitor, radiometric | 1 µM | activity vs control | 91%
CN1CC(Oc2cnc(C#N)cc2-c2ccn3nc(NC(=O)C4CC4)cc3c2)C1 | enzyme activity, inhibitor | 1 µM | inhibition | 8%
O=C(NCCCNc1nc(Nc2cccc(CN3CCOCC3)c2)ncc1C1CC1)C1CCC1 | enzyme activity, inhibitor, radiometric | 1 µM | remaining activity | 5%
COc1cc2ncnc(Nc3ccc(Oc4ccccc4)c(C)c3C)c2cc1OC | enzyme activity, inhibitor | 1 µM | inhibition | -1%
NS(=O)(=O)c1ccc(CNc2nc(Nc3cccc(CN4CCOCC4)c3)ncc2Br)cc1 | enzyme activity, inhibitor, radiometric | 1 µM | remaining activity | 61%
CN1CCN(c2cnc3c(C4CCN(C(=O)c5ccc(OC(F)(F)F)cc5N)CC4)ncnc3c2)CC1 | cell-free assay, competition with immobilised ligand | 1 µM | remaining binding | 100%
N#CCCc1ccc2c(c1)-c1[nH]c3ccc([N+](=O)[O-])cc3c1CC(=O)N2 | cell-free assay | 0.5 µM | remaining signal | 62.5%
NS(=O)(=O)c1cc(NC(=O)Cc2ccccc2)ccc1Oc1cccc(Cl)c1 | cell-free assay, competition with immobilised ligand | 1 µM | remaining binding | 100%
Cc1nn(CC(F)(F)F)cc1Nc1ncc(C2CC2)c(NCc2ccc(S(N)(=O)=O)cc2)n1 | enzyme activity, inhibitor, radiometric | 1 µM | remaining activity | 110%
CCOCCn1cc(C(=O)Nc2ccc(-n3nc(-c4cccnc4)cc3C(F)(F)F)cn2)ccc1=O | cell-free assay, competition with immobilised ligand | 1 µM | remaining binding | 100%
NS(=O)(=O)c1ccc(CNc2nc(Nc3cccc(NC(=O)N4CCCC4)c3)ncc2Br)cc1 | enzyme activity, inhibitor, radiometric | 1 µM | remaining activity | 42%
